The source made the active and inactive calls. The rule behind the calls is not given here.
Assays:
3T3-L1 [1] = test: Cytotoxicity against mouse 3T3L1 cells assessed as reduction in cell viability incubated for 48 hrs by CCK8 assay; assay type: cell-based; details: for IC50: Mus musculus, 3T3-L1, 48 h; for Activity: mouse, 3t3-l1, 48 h
In short: (§1)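 3T3-L1 preadipocytes (maintained in DMEM/10% calf serum, 37 °C, 5% CO2) seeded 5×10^3 cells/well in 96-well plates, grown 24 h, then exposed to 1.25–80 µM for 48 h; controls 0.1% DMSO. CCK8 added for 2 h at 37 °C, absorbance at 450 nm. IC50 by logit method; n = 6 plates, ≥3 experiments.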

3T3-L1 [2] = test: Cytotoxicity against mouse 3T3L1 cells assessed as reduction in cell viability at <5 uM incubated for 48 hrs by CCK8 assay; assay type: cell-based; details: 3t3-l1, 48 h; in short: as §1
3T3-L1 [3] = test: Inhibition of lipid accumulation in mouse 3T3L1 cells at 2.5 to 5 uM incubated for 48 hrs by Oil Red O staining based spectrophotometry; assay type: functional, cell-based
In short: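 Mature 3T3-L1 adipocytes (IBMX/DEX/insulin-differentiated, day 10) after 48 h treatment fixed in 10% buffered formalin 30 min, stained with diluted Oil Red O 1 h at room temperature, washed with 60% isopropanol, dye eluted with isopropanol, absorbance read at 510 nm; expressed as percent intracellular lipid.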

3T3-L1 [4] = test: Inhibition of triglyceride content in mouse 3T3L1 cells at 2.5 uM incubated for 48 hrs by triglyceride GPO-POD assay; assay type: functional; details: 3T3-L1, 48 h
In short: (§2)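 Differentiated 3T3-L1 adipocytes treated 0, 2.5 or 5 µM for 48 h; lysates heated 70 °C for 10 min, centrifuged, supernatant mixed with GPO-POD working reagent 10 min at 37 °C, absorbance at 550 nm. TG normalized to BCA protein; 0.1% DMSO controls; mean ± SD of ≥3 experiments.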

3T3-L1 [5] = test: Inhibition of triglyceride content in mouse 3T3L1 cells at 5 uM incubated for 48 hrs by triglyceride GPO-POD assay; assay type: functional; details: 3T3-L1, 48 h; in short: as §2
3T3-L1 [6] = test: Induction of AMPK mRNA expression in mouse 3T3L1 cells at 5 uM incubated for 48 hrs by qPCR method; assay type: functional, cell-based
In short: (§3)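 Mature 3T3-L1 adipocytes (confluent cells induced 3 days with 0.5 mmol/L IBMX, 1.0 µmol/L DEX, 10 mg/L insulin, then insulin 2 days, used ~day 10) treated 0, 2.5 or 5 µM for 48 h. Total RNA extracted, qPCR, normalized to β-actin; DMSO 0.1% controls; mean ± SD, three independent experiments.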

3T3-L1 [7] = test: Induction of Atgl mRNA expression in mouse 3T3L1 cells at 2.5 and 5 uM incubated for 48 hrs by qPCR method; assay type: functional, cell-based; in short: as §3
3T3-L1 [8] = test: Effect on Hsl mRNA expression in mouse 3T3L1 cells at 2.5 and 5 uM incubated for 48 hrs by qPCR method; assay type: functional, cell-based; in short: as §3
3T3-L1 [9] = test: Suppression of lipogenesis associated gene expression in mouse 3T3L1 cells assessed as reduction in Srebp-1c mRNA expression incubated for 48 hrs by qPCR method; assay type: functional, cell-based; in short: as §3
3T3-L1 [10] = test: Suppression of lipogenesis associated gene expression in mouse 3T3L1 cells assessed as reduction in Fasn mRNA expression at 5 uM incubated for 48 hrs by qPCR method; assay type: functional, cell-based; in short: as §3
3T3-L1 [11] = test: Suppression of lipogenesis associated gene expression in mouse 3T3L1 cells assessed as reduction in Scd1 mRNA expression at 2.5 and 5 uM incubated for 48 hrs by qPCR method; assay type: functional, cell-based; in short: as §3
3T3-L1 [12] = test: Suppression of lipogenesis associated gene expression in mouse 3T3L1 cells assessed as reduction in Acc mRNA expression at 2.5 and 5 uM incubated for 48 hrs by qPCR method; assay type: functional, cell-based; in short: as §3
3T3-L1 [13] = test: Cytotoxicity against mouse 3T3L1 cells assessed as reduction in cell viability at 1.25 to 5 uM incubated for 48 hrs by CCK8 assay; assay type: cell-based; details: 3t3-l1, 48 h; in short: as §1
3T3-L1 [14] = test: Cytotoxicity against mouse 3T3L1 cells assessed as reduction in cell viability at >10 uM incubated for 48 hrs by CCK8 assay; assay type: cell-based; details: 3t3-l1, 48 h; in short: as §1
3T3-L1 [15] = test: Cytotoxicity against mouse 3T3L1 cells assessed as reduction in cell viability at […] incubated for 48 hrs by CCK8 assay; assay type: cell-based; details: 3t3-l1, 48 h
3T3-L1 [16] = test: Reduction in Hsl mRNA expression in mouse 3T3L1 cells at 2.5 uM incubated for 48 hrs by qPCR method; assay type: functional, cell-based; in short: as §3
3T3-L1 [17] = test: Cytotoxicity against mouse 3T3L1 cells assessed as reduction in cell viability at 20 uM incubated for 48 hrs by CCK8 assay; assay type: cell-based; details: 3t3-l1, 48 h; in short: as §1

SMILES	IC50 (3T3-L1 [1])	Activity (3T3-L1 [1])	Activity (3T3-L1 [2])	inhibition (3T3-L1 [3])	inhibition at 2.5 µM (3T3-L1 [4])	inhibition at 5 µM (3T3-L1 [5])	Activity (3T3-L1 [6])	Activity (3T3-L1 [7])	Activity (3T3-L1 [8])	inhibition (3T3-L1 [9])	inhibition (3T3-L1 [10])	inhibition (3T3-L1 [11])	inhibition (3T3-L1 [12])	Activity (3T3-L1 [13])	Activity (3T3-L1 [14])	Activity (3T3-L1 [15])	Activity (3T3-L1 [16])	Activity (3T3-L1 [17])
COc1ccc2cc3[n+](cc2c1OCCCCCCOc1c(O)cc2oc(-c4ccccc4)cc(=O)c2c1O)CCc1cc2c(cc1-3)OCO2	9.42 µM	Dose-dependent effect	Non-Toxic	Active	27.3%	37.4%	Active	Active	inactive	Dose-dependent effect	Active	Active	Active					
O=c1cc(-c2ccccc2)oc2cc(O)c(O)c(O)c12 [BAICALEIN]	29.8 µM	Dose-dependent effect					Active	Active		Dose-dependent effect	Active	Active		Non-Toxic	Toxic	Non-Toxic	Active	
COc1ccc2cc3[n+](cc2c1OC)CCc1cc2c(cc1-3)OCO2 [BERBERINE]	21.8 µM	Dose-dependent effect						Active		Dose-dependent effect	Active	Active					Active	45%
